Each structure is given as a SMILES string. The source made the active and inactive calls. The rule behind the calls is not given here.

The subject of assay [1] is MDA-MB-231. The assay is described as follows: Induction of apoptosis in human MDA-MB-231 cells assessed as up-regulation of Bad expression at 1.5 to 6 uM measured after 8 hrs by Western blot analysis. The class given is functional, cell-based. To be noted: dose 1.5-6 µM. The gist of the method: (§1)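 MDA-MB-231 cells (8×10^5 per 60 mm dish) attached 24 h, then exposed 8 h to 1.5, 3 or 6 µM, DMSO as control. Lysates quantified by BCA; 30 µg protein run on 4–20% SDS-PAGE, transferred to PVDF, probed for Bcl-2, Bax, Bad, cleaved caspase-9, cleaved caspase-3 and PARP, with ECL detection. Densitometric relative levels; three experiments.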

Assay [2] deals with MDA-MB-231. The assay is described as follows: Induction of mitochondrial membrane potential depolarization in human MDA-MB-231 cells assessed as proportion of cells with depolarized MMP at 2 uM incubated for 18 hrs by JC-1 staining based flow cytometry (reference value: 0.72%). The class given is functional.
The subject of assay [3] is MDA-MB-231. The assay is described as follows: Induction of apoptosis in human MDA-MB-231 cells assessed as late apoptotic cells at 1 uM after 24 hrs by Annexin V/propidium iodide based flow cytometric analysis (reference value: 0.038%). It is filed as functional. Summed up: (§2)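 MDA-MB-231 cells (2×10^5/well) attached 24 h, then treated 24 h with 1, 1.5, 2 or 3 µM, DMSO as control. Cells harvested, PBS-washed, resuspended in binding buffer, stained with Annexin V and PI for 30 min at 37°C in the dark, and analysed by flow cytometry for quadrant percentages; three experiments.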

Assay [4] relates to MDA-MB-231. The experiment in a line: Induction of apoptosis in human MDA-MB-231 cells assessed as late apoptotic cells at 3 uM after 24 hrs by Annexin V/propidium iodide based flow cytometric analysis (reference value: 0.038%). The class given is functional. The gist of the method:
as §2

Assay [5] has as its system MDA-MB-231. The experiment in a line: Induction of mitochondrial membrane potential depolarization in human MDA-MB-231 cells assessed as proportion of cells with hyperpolarized MMP at 2 uM incubated for 18 hrs by JC-1 staining based flow cytometry (reference value: 98.4%). The class given is functional.
Assay [6] deals with MDA-MB-231. The assay is described as follows: Induction of apoptosis in human MDA-MB-231 cells after 24 hrs by Hoechst33342 staining based fluorescence inverted microscopic analysis. It is filed as functional, cell-based. Particulars: dose 0.5-1.5 µM. Summed up: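 MDA-MB-231 cells (5×10^4/well) attached 24 h, then treated 24 h with 0.5, 1 or 1.5 µM (DMSO vehicle control). Stained with Hoechst 33342 at 10 µg/ml for 5 min at 37°C in the dark, washed with PBS, and examined by inverted fluorescence microscopy for apoptotic nuclear morphology.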

For assay [7], the system named is MDA-MB-231. The experiment in a line: Induction of intracellular reactive oxygen species generation in human MDA-MB-231 cells at 2 uM measured after 24 hrs by DCFH-DA staining based flow cytometry analysis relative to control. The class given is functional. The gist of the method:
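MDA-MB-231 cells at 2×10^5 cells/well, grown 24 h, exposed 24 h to compound (1, 1.5, 2 µM) or DMSO control. Cells then took up DCFH-DA for 30 min at 37°C in the dark, were PBS-washed, resuspended in serum-free medium and analysed by flow cytometry. Relative DCF level vs control; mean ± SD, n = 3.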

Assay [8] in a line: Induction of intracellular reactive oxygen species generation in human MDA-MB-231 cells assessed as proportion of FL1-H positive cells at 2 uM measured after 24 hrs by DCFH-DA staining based flow cytometry analysis (reference value: 47.8%). The class given is functional, MDA-MB-23.
The test system of assay [9] is MDA-MB-231. The assay is described as follows: Induction of cell cycle arrest in human MDA-MB-231 cells assessed as accumulation at G0/G1 phase at 1.5 uM measured after 24 hrs by propidium iodide staining based flow cytometric method (reference value: 45.71%). The class given is functional.
For a further assay, the system named is MDA-MB-23. The assay is described as follows: Induction of mitochondrial membrane potential depolarization in human MDA-MB-231 cells incubated for 18 hrs by JC-1 staining based flow cytometry. The class given is functional, cell-based. Particulars: dose 1-2 µM.
Assay [10] is described as follows: Induction of intracellular reactive oxygen species generation in human MDA-MB-231 cells assessed as proportion of FL1-H positive cells at 1.5 uM measured after 24 hrs by DCFH-DA staining based flow cytometry analysis (reference value: 47.8%). The class given is functional, MDA-MB-23.
Assay [11] deals with MDA-MB-231. The experiment in a line: Induction of apoptosis in human MDA-MB-231 cells assessed as up-regulation of Bax expression at 1.5 to 6 uM measured after 8 hrs by Western blot analysis. It is filed as functional, cell-based. To be noted: dose 1.5-6 µM. The gist of the method:
as §1

Another assay relates to MCF7. The experiment in a line: Antiproliferative activity against human MCF7 cells assessed as inhibition of cell growth rate at 10 uM measured after 48 hrs by MTT assay. The class given is functional. Summed up: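 MCF-7 cells in DMEM with 10% FBS exposed to a single 10 µM concentration for 48 h. Read-out by MTT (0.5 mg/ml, 4 h, DMSO dissolution, A570). Inhibition rate given versus untreated control as mean ± SD, n = 3.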

Assay [12] in a line: Induction of intracellular reactive oxygen species generation in human MDA-MB-231 cells assessed as proportion of FL1-H negative cells at 2 uM pretreated with ROS scavenger, NAC for 2 hrs prior to incubation with compound and measured after 24 hrs by DCFH-DA staining based flow cytometry analysis (reference value: 52.2%). It is filed as functional, MDA-MB-23.
Assay [13] deals with MDA-MB-231. The assay is described as follows: Inhibition of colony formation in human MDA-MB-231 cells assessed as fewer and smaller colonies at 0.5 to 1 uM incubated for 24 hrs followed by culturing in fresh medium for 10 days by crystal violet staining based assay. The class given is functional, cell-based. To be noted: dose 0.5-1 µM. The gist of the method: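 MDA-MB-231 seeded at 1.5×10^3 cells/well, 24 h attachment, then 24 h exposure to compound (0.25, 0.5, 1 µM) or DMSO; fresh medium for a further 10 days. Fixed in 4% paraformaldehyde 0.5 h at 4°C, crystal violet stained, dye dissolved in DMSO and absorbance read at 590 nm; performed three times.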

Assay [14] can be described thus: Anticancer activity against human MDA-MB-231 cells assessed as inhibition of cell proliferation measured after 48 hrs by MTT assay. It is filed as functional, cell-based. Particulars: MDA-MB-23, 48 h. Summed up: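 Cells seeded at ~5,000/well, grown 24 h to partial monolayer, then exposed 48 h at 37°C, 5% CO2 to 0.5, 1, 2, 4, 10 and 20 µM (DMSO ≤0.1%). MTT final 0.5 mg/ml for 4 h, formazan dissolved in DMSO, A570. Survival expressed as % of untreated control; IC50 from dose-response curves; three independent experiments. MDA-MB-231, MCF-7, HepG2 in DMEM; A549 and LO-2 in RPMI-1640; 10% FBS.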

Assay [15] has as its system MDA-MB-231. The assay is described as follows: Induction of apoptosis in human MDA-MB-231 cells assessed as increase in cleaved caspase-3 protein expression incubated for 8 hrs by Western blot analysis. The class given is functional, cell-based. Particulars: dose 1.5-6 µM. The gist of the method: as §1
The subject of assay [16] is MDA-MB-231. The assay is described as follows: Induction of reactive oxygen species production in human MDA-MB-231 cells at 2 uM preincubated with ROS scavenger, NAC for 2 hrs followed by incubation with compound for 24 hrs by DCFH-DA staining based flow cytometry analysis relative to control. It is filed as functional. The gist of the method: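 MDA-MB-231 seeded at 2×10^5 cells/well, grown 24 h, pretreated with NAC (2.5 mM) for 2 h, then given 2 µM compound for 24 h. Cells loaded with DCFH-DA 30 min at 37°C in the dark, washed in PBS, resuspended in serum-free medium and read by flow cytometry; three independent experiments.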

Assay [17] deals with MDA-MB-231. The experiment in a line: Induction of apoptosis in human MDA-MB-231 cells assessed as late apoptotic cells at 1.5 uM after 24 hrs by Annexin V/propidium iodide based flow cytometric analysis (reference value: 0.038%). It is filed as functional. Summed up:
as §2

`COc1cc2cc(N)c(=O)oc2cc1OCCCOc1no[n+]([O-])c1S(=O)(=O)c1ccccc1`: the outcome in the assay with MDA-MB-231 [1] and with MDA-MB-231 [11] was Active. The Activity is 31.5% in the assay with MDA-MB-231 [2]; 8.17% in the assay on MDA-MB-231 [3]; 20.5% with MDA-MB-231 [4]; 67.8% in the assay with MDA-MB-231 [5]; “Dose-dependent effect” in the assay with MDA-MB-231 [6]; 88.8% in [8]. Also, the Activity with MDA-MB-231 [9] is 41.85%; with MDA-MB-23, “Dose-dependent effect”; in assay [10], 82.7%; in assay [12], 49%; with MDA-MB-231 [15] it was “Dose-dependent effect”; with MDA-MB-231 [17], 13.2%. The “fold change (FC)” value in the assay with MDA-MB-231 [7] is recorded as 2.16; in the assay on MDA-MB-231 [16] it was 1.09. Besides, the inhibition at 10 µM with MCF7 is 91.5%. Moreover, in the assay on MDA-MB-231 [13], the inhibition entry is “Active”. For the same compound, the IC50 in assay [14] was found to be 1.23 µM.

For the origin of these results see ChEMBL document CHEMBL4765333, “Novel NO-releasing scopoletin derivatives induce cell death via mitochondrial apoptosis pathway and cell cycle arrest” (Eur J Med Chem, 2020).
